# Measured values collected from several papers.
# Target: Serine/threonine-protein kinase TAO3 (TAOK3, Homo sapiens, UniProt Q9H2K8)
# Sequence (Q9H2K8 1-898, as in one of the studies): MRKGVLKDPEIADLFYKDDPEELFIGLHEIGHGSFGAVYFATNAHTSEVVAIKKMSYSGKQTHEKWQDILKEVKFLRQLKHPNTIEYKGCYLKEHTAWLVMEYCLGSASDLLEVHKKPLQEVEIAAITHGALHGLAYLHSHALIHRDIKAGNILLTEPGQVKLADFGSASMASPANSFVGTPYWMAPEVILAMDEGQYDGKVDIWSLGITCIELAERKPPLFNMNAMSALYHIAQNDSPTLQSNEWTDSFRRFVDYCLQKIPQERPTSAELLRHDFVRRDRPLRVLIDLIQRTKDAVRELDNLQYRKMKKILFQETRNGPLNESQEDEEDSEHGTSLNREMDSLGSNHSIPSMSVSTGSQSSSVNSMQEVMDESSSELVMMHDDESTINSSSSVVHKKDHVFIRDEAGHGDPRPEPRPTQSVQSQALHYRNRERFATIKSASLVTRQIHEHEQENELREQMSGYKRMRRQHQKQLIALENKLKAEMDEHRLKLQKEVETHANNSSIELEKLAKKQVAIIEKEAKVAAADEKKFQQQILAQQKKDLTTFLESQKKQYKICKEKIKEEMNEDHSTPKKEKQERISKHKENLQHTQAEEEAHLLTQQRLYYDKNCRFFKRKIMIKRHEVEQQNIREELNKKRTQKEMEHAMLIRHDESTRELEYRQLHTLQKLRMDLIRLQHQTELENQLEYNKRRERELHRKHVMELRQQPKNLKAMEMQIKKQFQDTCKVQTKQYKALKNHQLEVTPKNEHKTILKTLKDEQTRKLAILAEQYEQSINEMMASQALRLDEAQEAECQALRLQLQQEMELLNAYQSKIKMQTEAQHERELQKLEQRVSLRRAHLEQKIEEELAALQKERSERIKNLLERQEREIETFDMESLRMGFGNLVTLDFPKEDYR
Compound,effect on,mode,technique,tested at,quantity,value
N#CC1(c2ccccn2)CCN(Cc2cc(C(=O)O)c(=O)n3ccccc23)CC1,cell-free assay,,competition with immobilised ligand,1 µM,remaining binding,78%
Cn1cc(-c2cccc(N3CCc4c(sc5c4CC(C)(C)C5)C3=O)c2CO)cc(Nc2ccncn2)c1=O,enzyme activity,inhibitor,,1 µM,inhibition,1%
Cn1cncc1[C@](O)(COc1ccc(C#N)cc1-c1ccc(OC(F)(F)F)cc1)c1ccc(C#N)cc1,cell-free assay,,competition with immobilised ligand,1 µM,remaining binding,87%
Cc1nn(C)cc1-c1nc2c(N3CCN(Cc4ccc(Cl)cc4)CC3)c(Cl)cnc2[nH]1,binding,,competition with immobilised ligand,1 µM,remaining binding,87%
O=c1[nH]c2ccccc2n1C1CCN(Cc2ccc(-c3[nH]c4cc5ncnc5cc4nc3-c3ccccc3)cc2)CC1,cell-free assay,,,0.5 µM,remaining signal,111%
Cn1cc(-c2cc(F)cc(N3CCn4c(cc5c4CCCC5)C3=O)c2CO)cc(Nc2ccc(N3CCN(C4COC4)CC3)cn2)c1=O,enzyme activity,inhibitor,,0.1 µM,inhibition,-6%
CC(C)(C)c1cc(C=C(C#N)C#N)cc(Br)c1O,enzyme activity,inhibitor,,0.5 µM,remaining activity,122%
COc1ncccc1-c1cnn2ccc(N3CCN(C(=O)OC(C)C)CC3)nc12,binding,,competition with immobilised ligand,1 µM,remaining binding,75%
Nc1ncc(-c2nc(N3CCOCC3)nc(N3CCOCC3)n2)c(C(F)F)n1,binding,,competition with immobilised ligand,10 µM,remaining binding,70%
